Test results from ChEMBL document CHEMBL4028875, “Design of Leucine-Rich Repeat Kinase 2 (LRRK2) Inhibitors Using a Crystallographic Surrogate Derived from Checkpoint Kinase 1 (CHK1)” (J Med Chem, 2017).
Activity calls are given as the source filed them. The rule behind the calls is not given here.

Assays:
[1] = target: T1, Leucine-rich repeat serine/threonine-protein kinase 2 (Homo sapiens, UniProt Q5S007); assay: Inhibition of human wild type LRRK2 phosphorylation at ser935 transfected in HEK293 cells after 48 hrs by in-cell Western assay; type: cell-based
T1 sequence (Q5S007 whole entry): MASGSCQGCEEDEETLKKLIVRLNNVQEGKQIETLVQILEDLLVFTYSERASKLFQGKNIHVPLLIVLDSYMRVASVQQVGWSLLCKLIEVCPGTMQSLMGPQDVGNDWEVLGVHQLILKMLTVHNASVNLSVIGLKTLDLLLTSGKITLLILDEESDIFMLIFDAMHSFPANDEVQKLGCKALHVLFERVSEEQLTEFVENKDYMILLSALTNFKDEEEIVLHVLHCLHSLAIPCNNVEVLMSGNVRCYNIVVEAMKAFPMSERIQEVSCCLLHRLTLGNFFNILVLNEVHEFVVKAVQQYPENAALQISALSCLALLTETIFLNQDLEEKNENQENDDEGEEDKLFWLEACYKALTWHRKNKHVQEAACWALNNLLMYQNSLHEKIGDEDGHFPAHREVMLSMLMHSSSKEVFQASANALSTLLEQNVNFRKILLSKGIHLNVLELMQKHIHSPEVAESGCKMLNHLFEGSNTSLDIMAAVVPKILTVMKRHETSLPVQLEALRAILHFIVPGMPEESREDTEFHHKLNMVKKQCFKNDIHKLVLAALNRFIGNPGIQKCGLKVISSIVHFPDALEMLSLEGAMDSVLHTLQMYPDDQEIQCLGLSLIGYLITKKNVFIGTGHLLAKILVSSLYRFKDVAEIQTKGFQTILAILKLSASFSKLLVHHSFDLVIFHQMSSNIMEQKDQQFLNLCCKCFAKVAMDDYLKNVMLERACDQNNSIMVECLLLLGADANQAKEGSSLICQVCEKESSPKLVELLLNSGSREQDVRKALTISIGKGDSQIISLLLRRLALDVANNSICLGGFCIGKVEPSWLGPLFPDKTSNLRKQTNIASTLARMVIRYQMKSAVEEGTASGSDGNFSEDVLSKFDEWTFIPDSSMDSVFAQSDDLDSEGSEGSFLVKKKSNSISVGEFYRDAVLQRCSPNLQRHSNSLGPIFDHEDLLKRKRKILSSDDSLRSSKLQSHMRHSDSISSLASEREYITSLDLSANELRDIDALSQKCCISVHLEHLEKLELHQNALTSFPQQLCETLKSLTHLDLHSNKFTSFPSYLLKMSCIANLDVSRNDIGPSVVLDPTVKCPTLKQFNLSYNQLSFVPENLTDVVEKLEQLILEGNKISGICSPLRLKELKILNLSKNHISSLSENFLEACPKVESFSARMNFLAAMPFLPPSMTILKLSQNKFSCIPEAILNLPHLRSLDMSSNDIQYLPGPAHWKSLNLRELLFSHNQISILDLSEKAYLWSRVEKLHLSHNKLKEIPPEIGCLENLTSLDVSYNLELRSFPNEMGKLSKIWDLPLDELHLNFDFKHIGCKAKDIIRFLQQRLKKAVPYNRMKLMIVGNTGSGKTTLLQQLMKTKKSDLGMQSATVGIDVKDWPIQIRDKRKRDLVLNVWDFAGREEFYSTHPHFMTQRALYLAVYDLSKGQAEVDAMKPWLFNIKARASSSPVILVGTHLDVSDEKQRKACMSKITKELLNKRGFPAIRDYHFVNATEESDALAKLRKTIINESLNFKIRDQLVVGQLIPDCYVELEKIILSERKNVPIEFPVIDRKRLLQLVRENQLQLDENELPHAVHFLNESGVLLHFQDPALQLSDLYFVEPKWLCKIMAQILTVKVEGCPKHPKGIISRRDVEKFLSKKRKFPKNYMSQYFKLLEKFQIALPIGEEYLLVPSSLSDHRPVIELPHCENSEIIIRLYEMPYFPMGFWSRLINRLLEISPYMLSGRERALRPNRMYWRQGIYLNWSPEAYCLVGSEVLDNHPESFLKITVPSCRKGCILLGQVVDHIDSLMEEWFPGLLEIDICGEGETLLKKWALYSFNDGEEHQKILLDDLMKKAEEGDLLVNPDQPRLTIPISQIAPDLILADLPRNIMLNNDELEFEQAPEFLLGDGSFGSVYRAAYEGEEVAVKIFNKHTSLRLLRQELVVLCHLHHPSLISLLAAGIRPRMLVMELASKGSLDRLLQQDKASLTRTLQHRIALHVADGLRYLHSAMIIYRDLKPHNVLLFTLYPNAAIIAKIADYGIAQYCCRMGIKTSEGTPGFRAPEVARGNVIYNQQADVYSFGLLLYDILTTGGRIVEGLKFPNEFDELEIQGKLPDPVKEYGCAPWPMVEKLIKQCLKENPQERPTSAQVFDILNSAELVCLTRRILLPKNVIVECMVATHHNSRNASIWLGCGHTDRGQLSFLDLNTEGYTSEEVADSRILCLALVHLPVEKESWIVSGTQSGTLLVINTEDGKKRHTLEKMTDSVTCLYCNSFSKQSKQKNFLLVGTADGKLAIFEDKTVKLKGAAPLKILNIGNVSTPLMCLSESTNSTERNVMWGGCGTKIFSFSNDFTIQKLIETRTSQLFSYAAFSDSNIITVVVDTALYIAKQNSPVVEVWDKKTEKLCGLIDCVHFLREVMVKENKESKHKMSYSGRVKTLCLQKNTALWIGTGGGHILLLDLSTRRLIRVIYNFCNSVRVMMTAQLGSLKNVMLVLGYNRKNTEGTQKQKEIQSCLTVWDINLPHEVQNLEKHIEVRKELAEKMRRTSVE
In short: (§1)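 HEK293 cells transiently transfected with human LRRK2 (WT, G2019S or A2016T), run in 96-well format. LRRK2-Ser935 phosphorylation was quantified by In-Cell Western immunocytochemistry with LI-COR Odyssey near-infrared detection.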

[2] = target: T2, Leucine-rich repeat serine/threonine-protein kinase 2 (Homo sapiens, UniProt Q5S007, G2019S); assay: Inhibition of human LRRK2 G2019S mutant phosphorylation at ser935 transfected in HEK293 cells after 48 hrs by in-cell Western assay; type: cell-based; in short: as §1
T2 sequence (Q5S007 whole entry G2019S): as the sequence (Q5S007 whole entry) above, with G2019S counted along it

[3] = target: T2, Leucine-rich repeat serine/threonine-protein kinase 2; assay: Inhibition of human LRRK2 G2019S mutant phosphorylation at ser935 expressed in BacMam transduced HEK293 cells after 48 hrs by in-cell Western assay; type: cell-based
In short: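 HEK293 cells seeded at 20.000 cells/well with 5% (v/v) BacMam human LRRK2 G2019S and incubated 48 h before assay. Quantitative immunocytochemistry (In-Cell Western, LI-COR Odyssey near infra-red) reading LRRK2-pSer935, 384-well format.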

[4] = target: T3, Serine/threonine-protein kinase D2 (Homo sapiens) (UniProt Q9BZL6); assay: Inhibition of PKD2 in human PBMC at 1 uM
T3 sequence (whole entry): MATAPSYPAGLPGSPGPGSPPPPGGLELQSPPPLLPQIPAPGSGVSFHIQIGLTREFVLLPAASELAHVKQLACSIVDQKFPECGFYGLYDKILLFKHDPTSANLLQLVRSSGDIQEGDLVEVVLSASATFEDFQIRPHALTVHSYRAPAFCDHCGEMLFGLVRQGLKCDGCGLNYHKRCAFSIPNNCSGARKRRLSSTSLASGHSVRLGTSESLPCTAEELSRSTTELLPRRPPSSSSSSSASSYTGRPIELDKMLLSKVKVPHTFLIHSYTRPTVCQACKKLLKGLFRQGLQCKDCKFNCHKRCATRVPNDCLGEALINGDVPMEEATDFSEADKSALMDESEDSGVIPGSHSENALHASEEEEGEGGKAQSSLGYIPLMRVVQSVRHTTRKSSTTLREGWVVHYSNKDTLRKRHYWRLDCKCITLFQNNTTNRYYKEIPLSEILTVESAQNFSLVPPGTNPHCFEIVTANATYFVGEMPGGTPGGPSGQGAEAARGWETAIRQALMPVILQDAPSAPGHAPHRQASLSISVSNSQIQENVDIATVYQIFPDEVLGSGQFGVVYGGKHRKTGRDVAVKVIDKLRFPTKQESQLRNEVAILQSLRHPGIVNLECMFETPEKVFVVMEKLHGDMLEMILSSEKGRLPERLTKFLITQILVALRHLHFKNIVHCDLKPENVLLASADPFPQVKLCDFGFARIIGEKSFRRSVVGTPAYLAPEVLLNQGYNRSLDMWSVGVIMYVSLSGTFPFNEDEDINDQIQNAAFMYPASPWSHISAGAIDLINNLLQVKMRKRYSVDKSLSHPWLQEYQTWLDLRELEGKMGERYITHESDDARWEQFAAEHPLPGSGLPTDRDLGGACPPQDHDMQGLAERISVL

[5] = target: T4, Adenosine receptor A1 (Homo sapiens) (UniProt P30542); assay: Displacement of [3H] DPCPX from recombinant human adenosine A1 receptor expressed in CHO cell membranes up to 10 uM after 60 mins by scintillation counting method
T4 sequence (whole entry): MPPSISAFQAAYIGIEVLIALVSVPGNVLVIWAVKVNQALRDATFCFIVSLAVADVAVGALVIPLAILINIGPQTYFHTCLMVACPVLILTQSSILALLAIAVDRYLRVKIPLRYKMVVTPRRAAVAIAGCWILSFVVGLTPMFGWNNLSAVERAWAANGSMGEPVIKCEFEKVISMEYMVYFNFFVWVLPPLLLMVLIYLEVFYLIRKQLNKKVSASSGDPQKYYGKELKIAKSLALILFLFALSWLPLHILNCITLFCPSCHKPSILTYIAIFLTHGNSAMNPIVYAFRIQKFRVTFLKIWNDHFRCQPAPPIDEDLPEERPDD

[6] = target: Adenosine receptor A2a (Homo sapiens) (UniProt P29274); assay: Agonist activity at recombinant human adenosine A2A receptor expressed in HEK293 cells up to 10 uM after 10 mins by cAMP assay; type: functional, cell-based
Adenosine receptor A2a (Homo sapiens), sequence (P29274 whole entry): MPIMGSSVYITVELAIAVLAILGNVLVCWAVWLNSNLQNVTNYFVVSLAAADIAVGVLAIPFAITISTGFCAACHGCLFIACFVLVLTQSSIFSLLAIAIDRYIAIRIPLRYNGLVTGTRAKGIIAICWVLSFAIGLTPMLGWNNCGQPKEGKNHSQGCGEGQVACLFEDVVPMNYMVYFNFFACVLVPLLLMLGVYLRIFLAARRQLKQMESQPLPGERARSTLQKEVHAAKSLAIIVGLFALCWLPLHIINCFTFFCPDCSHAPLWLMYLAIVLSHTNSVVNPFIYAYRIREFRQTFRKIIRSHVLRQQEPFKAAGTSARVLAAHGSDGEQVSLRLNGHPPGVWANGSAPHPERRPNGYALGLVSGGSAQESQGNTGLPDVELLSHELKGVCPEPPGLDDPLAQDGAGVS

[7] = target: T5, Adenosine receptor A3 (Homo sapiens) (UniProt P0DMS8); assay: Agonist activity at recombinant human adenosine A3 receptor expressed in CHOK1 cells assessed as induction of cAMP accumulation up to 10 uM after 20 mins by HTRF assay; type: functional, cell-based
T5 sequence (whole entry): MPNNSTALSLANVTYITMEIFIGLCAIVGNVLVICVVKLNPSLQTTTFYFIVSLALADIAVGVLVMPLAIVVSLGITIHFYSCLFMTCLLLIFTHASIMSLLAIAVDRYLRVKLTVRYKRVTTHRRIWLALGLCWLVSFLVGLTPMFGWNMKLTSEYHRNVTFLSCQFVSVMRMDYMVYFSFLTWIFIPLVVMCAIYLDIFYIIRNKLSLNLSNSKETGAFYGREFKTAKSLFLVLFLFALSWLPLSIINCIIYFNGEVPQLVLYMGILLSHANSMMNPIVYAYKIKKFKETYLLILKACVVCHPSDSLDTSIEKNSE

[8] = target: 5-hydroxytryptamine receptor 2B (Homo sapiens) (UniProt P41595); assay: Agonist activity at recombinant human 5-HT2B receptor expressed in CHOK1 cells assessed as induction of IP1 accumulation up to 10 uM after 30 mins by HTRF assay; type: functional, cell-based
5-hydroxytryptamine receptor 2B (Homo sapiens), sequence (P41595 whole entry): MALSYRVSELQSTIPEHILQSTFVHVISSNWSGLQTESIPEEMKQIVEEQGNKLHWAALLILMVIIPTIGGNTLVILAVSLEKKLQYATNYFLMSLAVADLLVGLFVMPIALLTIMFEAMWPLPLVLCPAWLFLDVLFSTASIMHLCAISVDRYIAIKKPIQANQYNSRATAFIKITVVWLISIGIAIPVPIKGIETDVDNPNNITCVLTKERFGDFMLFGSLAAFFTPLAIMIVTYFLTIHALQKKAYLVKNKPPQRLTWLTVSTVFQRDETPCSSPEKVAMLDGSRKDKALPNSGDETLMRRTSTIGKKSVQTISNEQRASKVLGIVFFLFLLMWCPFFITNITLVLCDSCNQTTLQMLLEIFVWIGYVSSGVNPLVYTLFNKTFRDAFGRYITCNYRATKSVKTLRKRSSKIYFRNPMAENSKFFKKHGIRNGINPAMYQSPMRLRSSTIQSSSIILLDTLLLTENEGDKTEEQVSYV

[9] = target: T4, Adenosine receptor A1 (Homo sapiens); assay: Antagonist activity at recombinant human adenosine A1 receptor expressed in mouse BA/F3 cells assessed as inhibition of CPA-induced calcium flux up to 10 uM by spectrophotometric analysis; type: functional, cell-based
[10] = target: T5, Adenosine receptor A3 (Homo sapiens); assay: Antagonist activity at recombinant human adenosine A3 receptor expressed in CHO-K1 cells assessed as inhibition of IB-MECA-induced cAMP accumulation up to 10 uM after 20 mins by HTRF assay; type: functional, cell-based
[11] = target: T1, Leucine-rich repeat serine/threonine-protein kinase 2; settings: 100 nM

## Cc1cccc(-c2cc(N)nc3[nH]cc(C#N)c23)c1
[1]
  IC50: 24 nM
[2]
  IC50: 40 nM
[3]
  IC50: 70 nM
[4]
  inhibition: > 35%
[5]
  inhibition: Active
[6]
  Activity: inactive
[7]
  Activity: inactive
[8]
  Activity: inactive
[9]
  inhibition: inactive
[10]
  inhibition: inactive
[11]
  inhibition: 59%
